Assay outcomes (PubChem BioAssay)
Tb MetRS inh – T. brucei MetRS inhibitors, primary screen, biochemical, luminescence | inhibition, % at 11.9 µM | purified T. brucei MetRS, ATP depletion, Kinase-Glo luminescence | AID 624268, 2012 | methionyl-tRNA synthetase (Trypanosoma brucei brucei) | 360,000 tested, 0.4% active;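 active means inhibition above a per-plate cutoff of the control wells' mean inhibition plus 3 SD, cut at about 5.5% in these data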;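 further: 0% = DMSO wells median and 100% = median of wells with control inhibitor compound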
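Dosing: 11.9 µM single point; system: parasite MetRS enzyme; technique: luminescence of leftover ATP; times: 15 min enzyme-compound preincubation, 2 h reaction, 10 min detection, 25 °C; replicates: each compound tested once; read-out basis: percent inhibition relative to median high and low control wells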
V-ATPase pH – regulators of yeast V-ATPase proton pumping, primary screen, pHLuorin cytosolic pH fluorescence; 350,000 tested, 0.37% active; S. cerevisiae; response, % at 10 µM; AID 504577, 2011; in the data active means response mostly above about 7.3%, no sharp cut-off; inactive means mostly below about 5.4%; further: actives read high
CHOP inh – inhibitors of CHOP promoter induction, primary screen, cell-based, unfolded protein response, luciferase reporter | CHO-K1 CHOP-promoter luciferase, tunicamycin-induced, 15-18 h | inhibition, % at 10 µM | 220,000 tested, 3.8% active;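 active means compounds that reduced the stress-induced luciferase reporter signal by more than about 70% of percent inhibition, limit read from the data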;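 further: 0% = tunicamycin plus vehicle and 100% = wells without tunicamycin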
UPR CHOP act – activators of apoptotic CHOP UPR arm, primary screen, cell-based, CHO-CHOP luciferase reporter, luminescence, uHTS; UPR activation; percent of tunicamycin response over DMSO baseline; activation, % at 10 µM; 330,000 tested, 0.34% active;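 active means at 10 µM dose, activation of 40% or more, normalized to positive control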;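 further: 100% = tunicamycin at 10 µg/mL and 0% = DMSO alone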
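System: CHO CHOP reporter cells. Amount: 500 cells per well. Buffer or medium: F12 medium, 10% FBS. Compound dosing: one dose, 10 µM in 0.5% DMSO. Incubation: 6 h compound exposure at 37 °C after overnight seeding. Technique: Steady-Glo luciferase luminescence. Benchmarks: tunicamycin and DMSO controls.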
UPR XBP1 act – activators of adaptive XBP1 UPR arm, primary screen, cell-based, CHO-XBP1 luciferase reporter, luminescence, uHTS; 330,000 tested, 0.33% active; activation, % at 20 µM; AID 463104, 2010; IRE1-XBP1 UPR activation; percent of tunicamycin response, DMSO as zero;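 active means versus positive control, 20 µM dose yields 30% or more activation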;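 further: 100% = tunicamycin at 10 µg/mL and 0% = DMSO only wells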
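Material: CHO cell line with stable XBP1 luciferase reporter; buffer or medium: F12 medium containing 10% fetal bovine serum; compound: single point, 20 µM final compound, 1% DMSO; incubation: 6 h treatment, 37 °C; measured by: glow luminescence from Steady-Glo reagent; evaluation: activation, % of tunicamycin; control set: tunicamycin high, DMSO low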
CHOP inh conf – retest of CHOP induction inhibitors, confirmation, cell-based. CHO-CHOP promoter luciferase reporter, tunicamycin-induced, luminescence. inhibition, % at 10 µM. shares compounds with CHOP inh. AID 504437, 2011. 2,100 tested, 45% active;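 active means mean of three repeat readings of reporter signal inhibition above a set limit, cut at about 70% in these data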;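 further: 0% = tunicamycin plus vehicle and 100% = wells lacking tunicamycin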
Starred values were filed as active, the others as inactive; · = not tested or not shown. The full list was thinned out, with hits kept by preference.

SMILES | Tb MetRS inh | V-ATPase pH | CHOP inh | UPR CHOP act | UPR XBP1 act | CHOP inh conf
COc1cc(OC)cc(-c2nc3ccccc3c(=O)n2OC(=O)c2ccc(Br)cc2)c1 | -0.4 | -2.3 | 105.6* | -1.0 | -1.3 | 111.6*
O=C1NCCCCC1NS(=O)(=O)c1cccc(C(F)(F)F)c1 (stereo not drawn) | -0.6 | 1.7 | · | 0.6 | 0.0 | ·
Cc1ccc(-c2nc(N/N=C/c3cccnc3)c3ccccc3n2)cc1 | -6.2 | 2.8 | 66.5 | 2.0 | 4.9 | ·
Cc1nn(-c2ccccc2)c2c1C(c1ccc(F)cc1F)C(C#N)=C(N)O2 (stereo not drawn) | -0.4 | 0.1 | 99.5* | -1.4 | 6.2 | 17.3
CCOC(=O)C1=C(N)Oc2c(c(=O)[nH]c3ccccc23)C1c1ccccc1 (stereo not drawn) | -0.1 | -1.3 | 96.8* | -0.3 | 1.9 | -4.5
C=CCn1c(=O)c(C(=O)Nc2ccccc2O)c(O)c2ccccc21 | 0.3 | -1.4 | 104.1* | -0.9 | -0.4 | -64.3
O=C(C[C@H]1C/C=C\CC[C@@H](Cc2ccc(F)cc2)C(=O)OCCNC1=O)NCCO | 0.3 | 0.8 | · | -0.6 | -3.7 | ·
O=C(Nc1nccs1)c1cc2c(s1)CCCCC2 | -0.7 | -2.5 | 98.0* | -9.2 | -15.5 | 78.5*
CC(=O)Nc1ccc(NC2=C/C(=N/S(=O)(=O)c3cccs3)c3ccccc3C2=O)cc1 | 3.3 | -0.9 | 107.3* | 2.3 | -4.1 | -41.7
Cc1ccc(NC(=O)COc2ncnc3c(Cl)cc(Cl)cc23)cc1[N+](=O)[O-] | 0.2 | -4.1 | 104.4* | -0.9 | 0.1 | 4.3
COc1ccc(C(=O)Nc2ccccc2C(=O)N2CCCCC2C)cc1 (stereo not drawn) | -0.6 | · | 5.6 | -1.2 | 1.5 | ·
COc1cccc(C(=O)N2[C@H](COCc3ccccc3)C=CS2(=O)=O)c1 | 0.3 | · | · | · | · | ·
CN(Cc1ccc(Cl)cc1)C(=O)CCl | -0.7 | -0.6 | 104.4* | 5.7 | -7.8 | 31.9
Cc1ccccc1OCC(=O)NCCc1nc2ccccc2[nH]1 | 1.5 | -2.8 | 5.6 | -0.3 | 0.2 | ·
Cc1cccc2cc(C#N)c(NCCCNS(=O)(=O)c3ccc(Cl)cc3)nc12 | -0.3 | 1.5 | 103.6* | -1.5 | -0.6 | 53.6
CC1=CC(=O)C=C(C)C1=NOS(=O)(=O)c1ccccc1 | -0.5 | 3.6 | · | · | · | 73.5*
Cc1ccc(-n2sc3ccccc3c2=O)cc1 | 0.7 | 0.3 | 105.7* | 15.2 | -2.5 | 30.0
Cc1ccc(OCC(=O)Sc2ccc(C)cc2)cc1 | -1.1 | -2.0 | 52.5 | 4.8 | 26.8 | ·
Cc1cc2ncc(-c3ncc(C(F)(F)F)cc3Cl)cn2n1 | 0.0 | -0.5 | 29.0 | -4.1 | -3.6 | ·
COC(=O)/C=C/S(=O)(=O)c1ccc(NC(C)=O)cc1 | -1.1 | -0.9 | · | -10.4 | -7.5 | 64.0
Cc1ccsc1/C=N/Nc1ccc(C(=O)O)cc1 | -0.6 | 2.4 | · | -8.7 | -9.8 | ·
COc1cccc(N(C(=O)Cn2nnc(-c3ccc(C)o3)n2)C(C(=O)NC2CCCC2)c2ccncc2)c1 (stereo not drawn) | -0.2 | -1.6 | · | 2.3 | -4.4 | ·
CCCC(=O)N1N=C(c2ccccc2)CC1c1cn(C)c2ccccc12 (stereo not drawn) | -1.1 | 0.3 | 105.2* | 0.3 | 0.8 | 9.4
Cc1cccc(N/C(N)=N/c2nc(C)c(Cc3ccccc3)c(=O)[nH]2)c1 | 0.4 | 0.0 | 101.1* | 9.4 | 13.9 | 12.8
Cc1onc(-c2c(Cl)cccc2Cl)c1C(N)=O | 0.7 | -2.1 | 41.8 | -0.7 | -2.7 | ·
SMILES | Tb MetRS inh | V-ATPase pH | CHOP inh | UPR CHOP act | UPR XBP1 act | CHOP inh conf
Cc1nc(SCC(=O)NC(C)c2ccccc2)c2oc3ccccc3c2n1 (stereo not drawn) | 0.2 | 0.6 | 6.0 | -2.6 | 2.8 | ·
CCCCC(C(=O)NC1CCCC1)N(C(=O)c1snc(C(N)=O)c1N)c1ccc(OCC)cc1 (stereo not drawn) | -4.0 | 1.2 | · | 4.0 | -2.0 | ·
FC(F)Sc1ccc(NC(=S)NCC2CCCCC2)cc1 | 0.2 | -2.7 | 106.0* | 3.8 | 5.8 | 15.3
COC(=O)CCC(=O)NNC(=O)CCCOc1ccc(Cl)cc1Cl | 3.0 | 3.8 | -3.7 | 1.9 | -1.8 | ·
COCCN1CC(=O)N2C(c3cccc(C)c3)c3[nH]c4ccccc4c3C[C@H]2C1=O (stereo partly drawn) | 3.9 | -5.4 | · | 4.2 | -3.3 | ·
COc1c(CC=C(C)C)cc(C2CC(=O)c3c(O)cc(O)cc3O2)cc1CC=C(C)C (stereo not drawn) | -0.3 | -2.3 | 104.5* | 12.9 | 5.3 | 109.5*
COc1ccc(-c2csc(C(C#N)=C(O)CSc3nccn3C)n2)cc1OC | -0.2 | -5.5 | · | · | · | ·
O=C(NCCc1ccccc1)C1CCC(CNc2nc(=S)[nH]c3ccccc23)CC1 (stereo not drawn) | -0.6 | -2.8 | 103.8* | 1.3 | 0.4 | -70.4
COc1ccccc1NC(=O)N(C)C[C@@H]1OCc2cnnn2CCCC(=O)N([C@H](C)CO)C[C@H]1C | -0.9 | 0.3 | · | · | · | ·
CCCOC(=O)c1ccc(Oc2c(-c3ccc(O)cc3O)n[nH]c2C)cc1 | 0.0 | 1.9 | 105.0* | -0.8 | -0.6 | 69.0
FC(F)(F)c1cc(-c2ccc3c(c2)OCO3)nc(NCc2ccco2)n1 | -0.6 | 0.7 | 69.1 | -0.5 | 1.6 | ·
Cc1cc2cc(CN(Cc3ccco3)C(=O)C3CCCCC3)c(=O)[nH]c2cc1C | -0.4 | 1.8 | 105.4* | -1.2 | 5.7 | 36.6
CC(/C=C/c1ccc(O)cc1)=NNc1ccccc1 | -0.3 | 3.3 | · | · | · | ·
OC(CN1CCN(c2cccc(C(F)(F)F)c2)CC1)c1c[nH]c2ccccc12 (stereo not drawn) | 0.0 | 8.4 | 97.4* | -0.9 | -6.3 | 46.7
Nc1c(N(C(=O)Nc2ccc(Cl)c(Cl)c2)C2CCCC2)c(=O)[nH]c(=O)n1Cc1ccccc1 | -0.1 | 1.7 | 103.1* | 0.1 | -3.0 | 114.8*
Cc1ccc(OCc2nnc(NC(=O)Cc3cccs3)s2)cc1 | · | · | 64.7 | -2.7 | 3.3 | ·
O=C(Nc1ccc2nc(-c3cccnc3)[nH]c2c1)c1ccco1 | 0.0 | -0.5 | -8.6 | 1.2 | 3.3 | ·
Cc1ccc(-c2nnc3c(C(F)(F)F)nc4ccccc4n23)cc1 | -0.7 | -1.3 | 5.1 | 1.5 | 7.2 | ·
CC1CCCC(C)N1C(=O)COC(=O)c1ccccc1O (stereo not drawn) | 0.3 | -1.4 | · | 2.6 | 2.5 | ·
Nc1ccc2oc(-c3cc(Br)ccc3Cl)nc2c1 | -1.0 | -3.5 | 96.9* | -4.5 | -2.9 | 73.6*
COc1ccc2c(c1)c1ccc3c(c1n2C)C(=O)C=CC3=O | -0.9 | -1.2 | 103.9* | -1.7 | -10.6 | 41.3
Cc1nn(-c2ccccc2)c(Cl)c1CN(C(=O)CCl)c1ccc(Cl)cc1 | -0.2 | 1.8 | 109.3* | · | · | 139.5*
